Consider 1 compound from ChEMBL document CHEMBL3124841, “Discovery of vinyl sulfones as a novel class of neuroprotective agents toward Parkinson's disease therapy” (J Med Chem, 2014).

Data set [1] has as its target T1, Nuclear factor erythroid 2-related factor 2 (Mus musculus) (UniProt Q60795).
T1 sequence (whole entry): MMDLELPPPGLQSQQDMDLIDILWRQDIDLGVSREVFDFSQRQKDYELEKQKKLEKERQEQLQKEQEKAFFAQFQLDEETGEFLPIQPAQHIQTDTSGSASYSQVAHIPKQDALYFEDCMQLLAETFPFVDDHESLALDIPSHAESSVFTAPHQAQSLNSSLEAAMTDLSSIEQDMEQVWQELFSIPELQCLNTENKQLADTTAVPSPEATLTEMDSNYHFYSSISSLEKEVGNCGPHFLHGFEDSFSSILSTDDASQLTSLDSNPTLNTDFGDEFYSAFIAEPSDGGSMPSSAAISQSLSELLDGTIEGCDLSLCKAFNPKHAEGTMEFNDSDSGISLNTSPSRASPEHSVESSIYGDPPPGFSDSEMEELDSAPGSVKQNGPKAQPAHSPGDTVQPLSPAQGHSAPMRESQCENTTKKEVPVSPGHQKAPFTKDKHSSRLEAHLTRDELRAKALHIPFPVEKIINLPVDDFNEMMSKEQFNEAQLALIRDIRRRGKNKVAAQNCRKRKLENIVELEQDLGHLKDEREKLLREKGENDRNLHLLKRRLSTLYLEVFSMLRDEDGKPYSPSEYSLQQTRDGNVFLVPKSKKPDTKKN
Briefly: Induction of Nrf2-dependent NQO1 gene expression in mouse CATH.a cells after 6 hrs by RT-PCR analysis. Type of data set: cell-based. Summed up: (§1)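 CATH.a cells grown in RPMI 1640 with 8% horse serum and 4% FBS, exposed to graded concentrations for 6 h. mRNA analysed by RT-PCR with gene-specific primers, products run on 1% agarose gel, band densitometry normalized to GAPDH. At least duplicate cultures; fold induction versus untreated control ± SEM.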

Data set [2] deals with T1, Nuclear factor erythroid 2-related factor 2 (Mus musculus). Briefly: Induction of Nrf2-dependent NQO1 gene expression in mouse CATH.a cells at 0.1 uM after 6 hrs by RT-PCR analysis. In kind it is cell-based. Summed up:
as §1

For data set [3] the target is unchanged. Briefly: Activation of Nrf2 in mouse CATH.a cells assessed as increase in total Nrf2 protein level at 1 uM after 24 hrs by western blot analysis. In kind it is cell-based. Summed up:
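CATH.a cells (RPMI 1640, 8% horse serum, 4% FBS, 37 °C, 5% CO2) exposed to various concentrations for 24 h. Whole-cell lysate in RIPA buffer with protease inhibitors, 10% SDS-PAGE, Nrf2 immunoblot, chemiluminescence, densitometry normalized to β-actin. At least duplicate cultures, averaged, fold of untreated control ± SEM.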

Data set [4] shares this target. Briefly: Induction of Nrf2-dependent GCLC protein expression in mouse CATH.a cells at 0.1 uM after 24 hrs by western blot analysis. In kind it is cell-based. Summed up: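 Cells (CATH.a) exposed to graded concentrations for 24 h, lysed in RIPA buffer with protease inhibitors. Equal protein separated on 10% SDS gel, blotted; primary antibodies overnight at 4 °C, HRP secondary, chemiluminescence. Densitometry normalized to β-actin. At least duplicate cultures, fold of untreated control ± SEM.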
In general terms: In western blotting, separated proteins are transferred to a membrane and probed.

Another data set has as its system Mus musculus. Briefly: Neuroprotective activity against MPTP-induced neurodegeneration in C57Bl/6 mouse parkinson's disease model assessed as increase in DAergic neurons in SN at 10 mg/kg/day, po for 3 days administered first dose at 24 hrs prior to first injection of 4X 20 mg/kg, ip MPTP challenge measured 7 days after first MPTP injection by immunohistochemistry. In kind it is functional, organism-based. An outline of the steps: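 Male C57Bl/6 mice (23−25 g, n = 10/group) dosed orally at 10 mg/kg/day for 3 days, vehicle N-methyl-2-pyrrolidone and 20% Tween 80 in saline. MPTP 4 × 20 mg/kg ip 2 h apart, starting 24 h after first oral dose. Perfusion-fixed 7 days after first MPTP; TH immunostaining, nigral cells counted and striatal fibers densitometered on five sections each, 80 μm apart. Expressed as % vehicle control ± SEM.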

Data set [5] concerns the target T1, Nuclear factor erythroid 2-related factor 2 (Mus musculus). Briefly: Induction of Nrf2-dependent HO1 gene expression in mouse CATH.a cells at 0.1 uM after 6 hrs by RT-PCR analysis. In kind it is cell-based. An outline of the steps:
as §1

Data set [6] can be described thus: Cytotoxicity against mouse CATH.a cells assessed as cell viability at 0.1 to 2 uM after 72 hrs by ATP assay. Type of data set: cell-based. Summed up:
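CATH.a cells seeded at 2.4 × 10⁴ cells/well, exposed to the agent alone for 72 h. Viability read as cellular ATP by CellTiter-Glo luminescence (2 min lysis, 10 min room temperature, 1 min read). At least duplicate cultures, percent of untreated control ± SEM.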

Structures are written as SMILES. The source made the active and inactive calls. No cut-off for these calls is given here.

On to `COc1ccccc1S(=O)(=O)/C=C/c1ccccc1Cl`, for which the Activity entry in data set [1] is “Dose-dependent effect”; in data set [6], “Non-toxic”. Further, the outcome in data set [2], in data set [4] and in data set [5] was inactive. The result (in data set [3]; in the data set on Mus musculus) was Active.
